Experiment [1] relates to HCT-116. Put plainly: Cytotoxicity against human HCT116 cells. It is filed as functional, cell-based. Summed up:
(§1)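 Growth inhibition measured by a previously published method in KB (oral epidermoid carcinoma) and HCT-116 (human colon carcinoma) cells. Taxotere served as the reference compound. IC50 was reported.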

Experiment [2] concerns KB. Put plainly: Cytotoxicity against human KB cells. It is filed as functional, cell-based. The method, boiled down: as §1
Experiment [3] concerns KB. The experiment is described as follows: Cytotoxicity against human KB cells at 10 ug/mL. It is filed as functional, cell-based. Summed up: (§2)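 Single-concentration screen at 10 µg/mL in KB (oral epidermoid carcinoma) and HCT-116 (human colon carcinoma) cells, run by a previously published cytotoxicity method. Taxotere served as the reference.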
Experiment [4] relates to HCT-116. Put plainly: Cytotoxicity against human HCT116 cells at 10 ug/mL. It is filed as functional, cell-based. Summed up:
as §2

The target in another experiment is Bcl-2-like protein 1 (Homo sapiens, UniProt Q07817). The experiment is described as follows: Displacement of fluorescently-tagged BH3 peptide from Bcl-XL by fluorimetric assay. Summed up:
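Fluorescence-polarization competition assay in which test compound displaces a fluorescent-tagged Bak BH3-domain peptide from Bcl-xL. Unlabeled Bak(BH3) peptide served as the positive control. Output was percent inhibition of labeled-peptide binding, or IC50 as the concentration giving 50% inhibition.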

SMILES strings stand for the structures. Active and inactive are the calls of the source. No cut-off for these calls is given here. A value given as a limit tells only on which side of the number the result lay.

Chain of Bcl-2-like protein 1 (Q07817 whole entry): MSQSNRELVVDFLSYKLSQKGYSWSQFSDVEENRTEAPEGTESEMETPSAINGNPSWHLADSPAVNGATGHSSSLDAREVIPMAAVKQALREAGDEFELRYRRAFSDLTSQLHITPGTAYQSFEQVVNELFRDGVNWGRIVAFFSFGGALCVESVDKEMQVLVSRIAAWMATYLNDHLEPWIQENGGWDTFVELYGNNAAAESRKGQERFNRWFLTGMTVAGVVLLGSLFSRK

Usually IC50 stands for the point on the concentration scale where inhibition reaches its midpoint. For `C[C@]12C[C@]34CC[C@@H]5[C@](C)([C@H](O)CC[C@@]5(C)C(=O)O)[C@@H]3C[C@H]1[C@H]2C4`, the IC50 in the experiment with HCT-116 [1] was more than 31.4 µM; with KB [2] it was more than 31.4 µM; at Bcl-2-like protein 1, “Not Active”. For the same compound, the inhibition result with KB [3] and in the experiment with HCT-116 [4] was “inactive” each time.

In the case of `C[C@]12CCC[C@@](C)(C(=O)O)[C@@H]1CC[C@]13C[C@@H](C=C[C@@H]12)[C@@](C)(O)C3`, the results for the IC50 in the experiment with HCT-116 [1], with KB [2] and at Bcl-2-like protein 1 (read-out: IC50) were more than 31.4 µM, more than 31.4 µM and 380 µM, respectively. Besides, the inhibition result in the experiment with KB [3] and in the experiment on HCT-116 [4] was “inactive” each time.

On to `CO[C@@]1(C)C[C@]23CC[C@@H]4[C@](C)([C@H](O)CC[C@@]4(C)C(=O)O)[C@H]2C=C[C@@H]1C3`, for which the values for the IC50 in the experiment on HCT-116 [1], with KB [2] and on Bcl-2-like protein 1 were more than 28.7 µM, more than 28.7 µM and “Not Active”, respectively. Besides, the inhibition entry in the experiment on KB [3] and with HCT-116 [4] was “inactive” in each case.

Consider `CC(=O)O[C@@]12CO[C@@H]1C[C@H](O)[C@@]1(C)C(=O)[C@H](O)C3=C(C)[C@@H](OC(=O)[C@H](O)[C@@H](NC(=O)OC(C)(C)C)c4ccccc4)C[C@@](O)([C@@H](OC(=O)c4ccccc4)[C@H]21)C3(C)C` [DOCETAXEL], for which the IC50 amounted to 0.0012 µM in the experiment on HCT-116 [1] and 0.00015 µM in the experiment on KB [2].

For `C[C@]12[C@H](O)CC[C@@](C)(C(=O)O)[C@@H]1CC[C@]13C[C@@H](C=C[C@@H]12)[C@@](C)(O)C3`, the IC50 was more than 29.9 µM in the experiment with HCT-116 [1], more than 29.9 µM in the experiment on KB [2] and “Not Active” at Bcl-2-like protein 1. Further, the inhibition entry in the experiment on KB [3] and in the experiment on HCT-116 [4] was “inactive” throughout.

Consider `C[C@]12CCC[C@@](C)(C(=O)O)[C@@H]1CC[C@]13C[C@@H]4[C@H](C[C@H]12)[C@]4(CO)C3`, for which the values for the IC50 with HCT-116 [1], in the experiment with KB [2] and at Bcl-2-like protein 1 (read-out: IC50) were more than 31.4 µM, more than 31.4 µM and 220 µM, respectively. The inhibition entry in the experiment on KB [3] and in the experiment with HCT-116 [4] was “inactive” in each case.

As to `C[C@]12CCC[C@@](C)(C(=O)O)[C@@H]1CC[C@]13C[C@@H]4[C@H](C[C@H]12)[C@]4(C)C3`, on Bcl-2-like protein 1 (read-out: IC50), the IC50 was determined as 400 µM.

Take `CC1=C[C@]23CC[C@@H]4[C@](C)([C@H](O)CC[C@@]4(C)C(=O)O)[C@H]2[C@H]2[C@H](C3)[C@@H]12`: the IC50 in the experiment with HCT-116 [1] is more than 31.6 µM; in the experiment on KB [2], more than 31.6 µM; on Bcl-2-like protein 1, “Not Active”. Besides, the inhibition result in the experiment with KB [3] and with HCT-116 [4] was “inactive” in each case.

Values taken from ChEMBL document CHEMBL1165962, “Rearranged diterpenoids from the biotransformation of ent-trachyloban-18-oic acid by Rhizopus arrhizus” (J Nat Prod, 2010).
